Measurements published in PubChem BioAssay AID624467 (The Scripps Research Institute Molecular Screening Center, 2012).
About 3,600 (1%) of roughly 360,000 compounds were called active. The sample holds actives, similar compounds and a random draw of the others, so the mix is not that of the screen. Unmarked numbers belong to inactive results.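 Rule for the calls: active = activation above the mean activation of all test compounds in the run plus 3 SD (cut at about 38% in these data); inactive = the rest.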

What follows are compounds tested against Trace amine-associated receptor 1 (Homo sapiens) (UniProt Q96RJ0) (assay: human TAAR1 agonists, primary screen, Fluo-8 calcium fluorescence, CHO RD-HGA16 cells (AID 624467)). Settings: CHO RD-HGA16 TAAR1, Fluo-8 calcium fluorescence; at 3 µM; hits give high values; vehicle wells 0%, saturating PEA agonist 100%.
Method in brief: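 test system = CHO RD-HGA16 cells carrying human TAAR1 plus Gα16 | schedule = 17-24 h seeding, 75 min 37 °C dye, 30 min RT | compound dosing = 3 µM single concentration | control set = DMSO and PEA EC100 | replicates = n 1 | signal = Fluo-8 fluorescence, 5 s baseline then 140 s kinetic read | measure = percent activation vs PEA EC100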

Sequence of Trace amine-associated receptor 1 (Homo sapiens) (Q96RJ0 whole entry, looked up): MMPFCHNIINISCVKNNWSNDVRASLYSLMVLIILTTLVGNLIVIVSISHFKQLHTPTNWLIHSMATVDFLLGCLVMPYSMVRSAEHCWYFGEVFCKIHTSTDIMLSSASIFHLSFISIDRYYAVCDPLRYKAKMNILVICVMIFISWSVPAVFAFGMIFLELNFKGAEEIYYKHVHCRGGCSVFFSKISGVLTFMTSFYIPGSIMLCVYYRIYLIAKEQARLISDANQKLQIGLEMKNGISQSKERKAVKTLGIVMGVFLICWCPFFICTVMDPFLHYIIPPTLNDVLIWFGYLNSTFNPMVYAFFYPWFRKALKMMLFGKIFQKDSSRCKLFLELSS

Compound | activation
Cc1cccc(CCNS(=O)(=O)c2ccc3c(c2)NC(=O)CO3)c1 | 5.47%
NC(c1csc(NC(=O)Nc2ccccc2Oc2ccccc2)n1)c1ccccc1Cl (centres undefined) | 13.7%
NC(=O)C1=C[C@H](c2csc3ccccc23)C[C@H](OCc2ccc(CO)cc2)O1 | 60.3% (active)
CC(C)OC(=O)Cn1nc(C(F)(F)F)c2c1CCCC2 | 3.22%
Cc1ccc(S(=O)(=O)n2nc(OC(=O)C(C)(C)C)cc2N)cc1 | 2.73%
COc1ccc(NS(=O)(=O)c2cc3c(cc2C)N(C(C)=O)CCO3)cc1 | 1.33%
COC(=O)N1Cc2ccnnc2CC1c1ccccc1Br (centres undefined) | 0.4%
O=C1[C@@H](c2ccccc2)[C@@H](c2ccccc2)N1c1ccccc1 | 3.32%
O=C(Nc1ccccc1)Nc1nnc(COc2ccccc2F)s1 | 49.8% (active)
O=C(O)C1CCN(S(=O)(=O)N2CCOCC2)CC1 | 7.75%
CCOC(=O)C1=C(O)/C(=C/c2cc(C)n(-c3ccccc3)c2C)N=C1C | 8.89%
COc1ccc(C(=O)NC(=S)NNC(=O)c2c(-c3ccccc3)noc2C)cc1 | 120% (active)
COc1ccc(NC(=S)Nc2ccc(S(N)(=O)=O)cc2)c(C)c1 | 5.94%
CCC(C)C(N=C1NS(=O)(=O)c2ccccc21)C(=O)N1CCC(C)CC1 (centres undefined) | 5.5%
Cn1nc(C(F)(F)F)c(C(=O)Nc2cccc(C(F)(F)F)c2)c1SCc1ccc(Cl)cc1 | 11%
CCc1ccc(/C=N/NC(=O)c2nnn(-c3nonc3N)c2CN2CCc3ccccc32)cc1 | 4.17%
CCN(CC)Cc1nc2sc(C)c(C)c2c(=O)[nH]1 | 7.06%
COCCn1nnnc1C(c1cc2ccc(OC)cc2[nH]c1=O)N1CCc2ccccc2C1 (centres undefined) | 5.6%
CC[C@H](NC(=O)[C@H](Cc1ccccc1)NC(=O)[C@H]1O[C@@H](n2cnc3c(=O)[nH]c(N)nc32)[C@H](O)[C@@H]1O)c1ccccc1 | 12.6%
COc1ccc2c(c1)SC(C)CC2=O (centres undefined) | 5.89%
O=C(COc1ccc(Br)cc1F)NC1CCN(Cc2ccccc2)CC1 | 7.63%
Nc1[nH]c(C(=O)c2ccc(Br)cc2)c(-c2ccc3c(c2)OCO3)c1C(=O)NCCc1c[nH]c2ccccc12 | 6.41%
O=C(CCC(=O)n1ncc2ccccc21)NCc1ccccc1Cl | 0.3%

Compound | activation
O=C1CC(c2ccccc2)C(c2ccccc2)=NN1 (centres undefined) | 2.78%
COc1ccc(Cl)cc1C(=O)NNC(=O)c1nc2nc(C)cc(C)n2n1 | -0.4%
COc1cccc(NC(=O)N(C)C[C@@H]2OCc3cn(nn3)CCCC(=O)N([C@@H](C)CO)C[C@H]2C)c1 | 1.34%
CCCCCCc1cc2cc(-c3nnc(-c4cccc(OC)c4)o3)c(=O)oc2cc1O | 16.7%
COc1cccc(-c2nc3nc(C)cc(C)n3c2NC2CCCCC2)c1 | 1.46%
NC(Cc1ccccc1)c1csc(Nc2cc(Oc3ccccc3)ncn2)n1 (centres undefined) | 69.5% (active)
CC(C)[C@H](NC(=O)N1CCn2c1nc1ccccc12)C(=O)NCCc1ccccc1 | 38.9% (active)
N#Cc1cccc(C(=O)NCC2CCN(C(=O)C(=O)c3cc4ccccc4o3)CC2)c1 | 2.73%
COc1cccc(CNC(=O)[C@H]2CCCN2C(=O)[C@H]2CCCN2C(=O)c2ccc(F)cc2)c1 | -0.3%
CN[C@H]1C[C@H]2c3[nH]c4c(-c5ccccc5)cccc4c3CCN2C(=O)[C@H]1[C@H](C)O | 4.95%
CC1CCCCC1NC(=O)CSc1nnc(N)s1 (centres undefined) | 9.77%
COc1ccc(C(CNC(=O)c2ccc(NS(=O)(=O)c3ccc(F)c(C)c3)cc2)N(C)C)cc1 (centres undefined) | 3.7%
CC(C)c1c(C(=O)N/N=C/c2ccccc2C(=O)O)nnn1-c1nonc1N | 2.66%
Cc1ccc2c(c1)C(O)(CC(=O)c1cccnc1)C(=O)N2 (centres undefined) | 0.5%
Cc1ccc(C)c(CN2CCC(CNC(=O)Nc3ccc(C)c(F)c3)CC2)c1 | 2.76%
CCCNC(=O)CCc1c(C)nc2c(c(C)nn2-c2ccccc2)c1C | 1.73%
COc1ccc(CCNC(=O)C(=O)NCC2OCCN2S(=O)(=O)c2cccs2)cc1OC (centres undefined) | 1.17%
CCn1nccc1C(=O)Nc1ccc(S(=O)(=O)NC23CC4CC(CC(C4)C2)C3)cc1 | 42.5% (active)
CC(=O)N1C[C@@H](CO)[C@@H](N(C)C(=O)C(C)(C)C)C[C@H]1c1ccccc1Br | 3.7%
Cn1nnc(NC(=S)NC(=O)c2ccccc2)n1 | 0.43%
CCC(c1nnnn1Cc1ccco1)N(CCc1ccccc1)Cc1cc2ccc(OC)cc2[nH]c1=O (centres undefined) | 100% (active)
COCc1cc(N2CCN(C(=O)OC(C)(C)C)C[C@@H]2C)ccc1N1CCN(Cc2ccccc2)[C@H](C)C1 | -1.74%
COc1ccc(S(=O)(=O)N2CCN(C(C)C(=O)Nc3ccc(C(C)C)cc3)CC2)cc1 (centres undefined) | 0.11%

Compound | activation
Cc1c(CNCCc2ccccc2)c(C(=O)O)c(C)n1-c1ccccc1 | 78.1% (active)
COCCNC(=S)N(C)[C@H]1C[C@H]2c3[nH]c4ccccc4c3CCN2C[C@H]1[C@H](C)O | 3.21%
CCCn1nc2cc(C(=O)NCc3ccccc3)ccc2c1OCC | 3.65%
O=C(/C=C/c1ccc(F)cc1)NC(=S)NNC(=O)c1cccnc1 | 39.6% (active)
Cc1nc(-c2ccc(NC(=O)c3cccs3)cc2)cs1 | 44.8% (active)
CCOC(=O)[C@]12CCCC=C1N(CCC1=CCCCC1)C(=O)[C@H](CC(=O)NCCCOC)C2 | -0.95%
COc1ccc(OC)c(NC(=S)N2CCc3ccccc3C2)c1 | 69.4% (active)
COc1cc(/C=C2\SC(=O)NC2=O)ccc1OCc1ccc(Cl)nc1 | 0.37%
FC(F)(F)c1ccc(-n2cn[nH]c2=S)cc1 | 0.73%
COC(=O)[C@]1(Cc2ccccc2)NC=C(C(=O)c2ccccc2)[C@@H]1c1cccc(OC)c1 | 0.41%
NC(c1ccccc1)c1csc(NC(=O)Nc2cccc(C(F)(F)F)c2)n1 (centres undefined) | 57% (active)
COc1ccc(NC(=O)COC(=O)Cn2c(C)nc3ccccc32)cc1OC | 8.05%
c1ccc2c(CCN3CCNC[C@H]3Cc3cccc4ccccc34)cccc2c1 | 33.5%
Cc1ccc(O)c(-c2cc(C(=O)NCc3ccccc3)[nH]n2)c1 | 8.4%
C#CCOc1ccc(/C=C2/C(=O)ON=C2C)cc1OCC | 26.1%
C#CCOc1ccc(/C=C2/C(=O)NN(c3ccccc3)C2=O)cc1OC | 52.3% (active)
COC(=O)Nc1nc2ccc(C(=O)C3CC3)cc2[nH]1 | 0.33%
CCc1ccccc1S(=O)(=O)Cc1ccc(C(=O)NCCc2ccccc2)o1 | 50.3% (active)
C/C(COc1ccccc1)=N\NC(=O)c1nnn(-c2nonc2N)c1-c1ccc(C)cc1 | 6.16%
CCc1c(-c2ccccc2OC)ncn1CCc1ccccc1OC | 53% (active)
CCOC(=O)/C=C/c1ccccc1O | 0.06%
CC(=O)c1cccc(NC(=O)N2CCCC2C(=O)NCCc2ccccc2)c1 (centres undefined) | 4.48%
Cc1c(CN2CCCCC2)c(O)n(CCO)c(=O)c1C#N | 11.5%

Compound | activation
COC(=O)C1=C(C)N(Cc2cccc(C(F)(F)F)c2)C(=NCc2ccccc2)NC1c1ccccc1C(F)(F)F (centres undefined) | 1.05%
N/C(=N\c1nc2ccccc2o1)NC(=O)C(Cc1ccccc1)N1C(=O)c2ccccc2C1=O (centres undefined) | -1.96%
Cc1cccnc1CCNC(=O)C1CCC(=O)N(Cc2cccc(F)c2)C1 (centres undefined) | 0.59%
CC1(C)CC(=O)C(C=NCCC2=CCCCC2)=C(O)C1 | 20.1%
COc1ccc(-c2cc(C(F)(F)F)nc(SCCC(=O)NCc3ccco3)n2)cc1 | 0.17%
NC(=O)c1oc2ccccc2c1NC(=O)Cc1ccccc1 | 10.1%
CCCCCc1c(-c2cccc(Br)c2)ncn1CCc1ccccc1OC | 50.1% (active)
O=S1(=O)c2c(cccc2N2CCCC2)O[C@H](COCc2ccccc2)CN1C1CC1 | 0.87%
CCN(CCN(C)C)C(=O)c1ccc2nc(C)c(N(C)C(=O)CCc3ccccc3)n2c1 | 1.46%
NS(=O)(=O)c1ccc(NC(=S)Nc2ccc(Br)c(Cl)c2)cc1 | 42.6% (active)
c1ccc2c(NC3C4CC5CC(C4)CC3C5)nc(N3CCOCC3)nc2c1 (centres undefined) | 28.9%
CCN(CC)P(=O)(Nc1ccc(SC(F)F)cc1)c1ccc(N(C)C)cc1NC(=O)c1ccco1 (centres undefined) | 1.83%
CCOC(=O)Cc1csc(NC(=O)Nc2ccccc2)n1 | 51.5% (active)
C=CCN1C(=NC(=O)COc2ccccc2)SC2CS(=O)(=O)CC21 (centres undefined) | 2.44%
Cc1ccc(S(=O)(=O)N(CC(=O)N2CCc3ccccc3C2)c2cccc(Cl)c2)cc1 | 49.8% (active)
C=CCN1C(=O)N(Cc2ccccc2)c2ccccc2S1(=O)=O | 0.49%
CCc1cc(=O)oc2c(C)c(OCC(=O)NCCN3CCOCC3)ccc12 | 2.36%
CSc1ccccc1NC(=O)C(C)N1C(=O)c2ccccc2S1(=O)=O (centres undefined) | 2.86%
O=C(Cn1nc(C(=O)O)c2ccccc2c1=O)Nc1ccc(F)cc1 | 6.51%
COc1ccc(OCC(O)CNC(=O)Nc2ccc(Cl)cc2)cc1 (centres undefined) | 9.53%
